Results as given in ChEMBL document CHEMBL2203146, “Search for anticonvulsant and analgesic active derivatives of dihydrofuran-2(3H)-one” (Bioorg Med Chem, 2012).
Activity calls are given as the source filed them.

Experiments:
Mus musculus [1] = experiment: Anticonvulsant activity in albino CF1 mouse assessed as protection against subcutaneous metrazol-induced seizures at 30 to 300 mg/kg, ip after 0.5 to 4 hrs; format: functional, organism-based
Outline: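 CF No. 1 male mice dosed ip at 30, 100 or 300 mg/kg (saline or 0.5% methylcellulose), then given pentetrazole 85 mg/kg sc as 0.5% solution in posterior midline. Watched 30 min. Protection means no threshold seizure (single clonic spasm episode of at least 5 s). Expressed as protected/tested.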

Mus musculus [2] = experiment: Neurotoxicity in albino CF1 mouse assessed as minimal motor impairment at 300 mg/kg, ip after 4 hrs by rotorod test; format: toxicity, organism-based; design: dose 300 mg/kg, route intraperitoneal; settings: in vivo
Outline: (§1)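 Rotarod in male CF No. 1 mice after ip dosing (30, 100, 300 mg/kg; saline or 0.5% methylcellulose) at 15–240 min. Knurled plastic rod, 1-inch diameter, 6 rpm. Toxicity means failing to stay on for 1 min on three successive attempts. Recorded as toxic/tested.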

Mus musculus [3] = experiment: Neurotoxicity in albino CF1 mouse assessed as minimal motor impairment at 300 mg/kg, ip after 0.5 hr by rotorod test; format: toxicity, organism-based; design: dose 300 mg/kg, route intraperitoneal; settings: in vivo; outline: as §1
Mus musculus [4] = experiment: Neurotoxicity in albino CF1 mouse assessed as minimal motor impairment at 100 mg/kg, ip after 4 hrs by rotorod test; format: toxicity, organism-based; design: dose 100 mg/kg, route intraperitoneal; settings: in vivo; outline: as §1
Mus musculus [5] = experiment: Neurotoxicity in albino CF1 mouse assessed as minimal motor impairment at 100 mg/kg, ip after 1 hr by rotorod test; format: toxicity, organism-based; design: dose 100 mg/kg, route intraperitoneal; settings: in vivo; outline: as §1
Mus musculus [6] = experiment: Neurotoxicity in albino CF1 mouse assessed as minimal motor impairment at 100 mg/kg, ip after 0.5 hr by rotorod test; format: toxicity, organism-based; design: dose 100 mg/kg, route intraperitoneal; settings: in vivo; outline: as §1
Mus musculus [7] = experiment: Neurotoxicity in albino CF1 mouse assessed as minimal motor impairment at 100 mg/kg, ip after 0.25 hr by rotorod test; format: toxicity, organism-based; design: dose 100 mg/kg, route intraperitoneal; settings: in vivo; outline: as §1
Mus musculus [8] = experiment: Anticonvulsant activity in albino CF1 mouse assessed as protection against maximal electroshock-induced seizures at 300 mg/kg, ip after 4 hrs; format: functional, organism-based; design: dose 300 mg/kg
Outline: (§2)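 Male albino CF No. 1 mice (18–25 g) dosed ip at 30, 100 and 300 mg/kg in saline or 0.5% methylcellulose, tested 15, 30, 60 and 240 min after dosing. Maximal electroshock seizures elicited with 60-cycle alternating current. Scored as animals protected/animals tested, small qualitative groups.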

Mus musculus [9] = experiment: Anticonvulsant activity in albino CF1 mouse assessed as protection against maximal electroshock-induced seizures at 300 mg/kg, ip after 0.5 hr; format: functional, organism-based; design: dose 300 mg/kg; outline: as §2
Mus musculus [10] = experiment: Anticonvulsant activity in albino CF1 mouse assessed as protection against maximal electroshock-induced seizures at 100 mg/kg, ip after 4 hrs; format: functional, organism-based; design: dose 100 mg/kg; outline: as §2
Mus musculus [11] = experiment: Anticonvulsant activity in albino CF1 mouse assessed as protection against maximal electroshock-induced seizures at 100 mg/kg, ip after 1 hr; format: functional, organism-based; design: dose 100 mg/kg; outline: as §2
Mus musculus [12] = experiment: Anticonvulsant activity in albino CF1 mouse assessed as protection against maximal electroshock-induced seizures at 100 mg/kg, ip after 0.5 hr; format: functional, organism-based; design: dose 100 mg/kg; outline: as §2
Mus musculus [13] = experiment: Anticonvulsant activity in albino CF1 mouse assessed as protection against maximal electroshock-induced seizures at 100 mg/kg, ip after 0.25 hr; format: functional, organism-based; design: dose 100 mg/kg; outline: as §2
Mus musculus [14] = experiment: Anesthetic activity in […] assessed as latency in response to thermal stimuli administered as 2% solution, sc measured after 15 mins by modified tail immersion test; format: functional, albino CF1
Mus musculus [15] = experiment: Anesthetic activity in albino CF1 mouse assessed as latency in response to thermal stimuli administered as 1% solution, sc measured after 15 mins by modified tail immersion test; format: functional
Outline: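 Male Albino Swiss (CD-1) mice, 6-8 per group, tested at 1% and 2% compound concentration. Tail distal 3 cm immersed in water at 50 ± 0.5 °C 15 min after treatment. Tail-withdrawal latency recorded with a 20 s cutoff. Value is % difference in latency vs vehicle-treated mice. Mean ± SEM, Student's t-test.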

Mus musculus [16] = experiment: […] activity in ip dosed albino CF1 mouse assessed as inhibition of phenylbenzoquinone-induced writhing administered after 30 mins prior challenge; format: functional
Outline: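 Male Albino Swiss (CD-1) mice, 6-8 per dose. Compound given ip in 0.5% methylcellulose. 30 min later, 0.25 ml of 0.02% phenylbenzoquinone injected. After 5 min, writhes counted over 10 min. % effect = (vehicle mean − drug mean)/vehicle mean × 100. ED50 derived; Student's t-test.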

Mus musculus [17] = experiment: Analgesic activity in albino CF1 mouse assessed as inhibition of heat-induced paw licking or jumping behaviour administered after 30 mins prior heat challenge by hot plate method; format: functional

Structure (SMILES)	Activity (Mus musculus [1])	Activity (Mus musculus [2])	Activity (Mus musculus [3])	Activity (Mus musculus [4])	Activity (Mus musculus [5])	Activity (Mus musculus [6])	Activity (Mus musculus [7])	Activity (Mus musculus [8])	Activity (Mus musculus [9])	Activity (Mus musculus [10])	Activity (Mus musculus [11])	Activity (Mus musculus [12])	Activity (Mus musculus [13])	Activity (Mus musculus [14]) [%]	Activity (Mus musculus [15]) [%]	ED50 (Mus musculus [16]) [mg/kg]	ED50 (Mus musculus [17]) [mg/kg]
CC1CC(N2CCN(c3ccccc3)CC2)C(=O)O1 (mixture of isomers)	inactive	Non-toxic	Toxic	Non-toxic	Non-toxic	Non-toxic	Non-toxic	inactive	Active	inactive	inactive	inactive	inactive				
Cc1cccc(C)c1NC1CCOC1=O (stereo unspecified)	inactive	Non-toxic	Non-toxic	Non-toxic		Non-toxic		inactive	inactive	inactive		inactive					
O=C1OCCC1NCc1ccccc1C(F)(F)F (racemic)	inactive	Non-toxic	Non-toxic	Non-toxic		Non-toxic		inactive	inactive	inactive		inactive					
O=C1OCCC1N1CCN(c2ccc(F)cc2)CC1 (racemic)	inactive	Toxic	Toxic	Toxic		Toxic		inactive	inactive	inactive		inactive					
CCN(CC)CC(=O)Nc1c(C)cccc1C [LIDOCAINE]														173	132		
Cl.O=C1OCCC1NCc1ccccc1 (racemic)	inactive	Non-toxic	Non-toxic	Non-toxic		Non-toxic		inactive	inactive	inactive		inactive		64	1	2.4	4.3
Cl.O=C1OCCC1N1CCOCC1 (racemic)	inactive	Non-toxic	Toxic	Non-toxic		Non-toxic		inactive	inactive	inactive		inactive				5.4	9.9
COc1cccc(N2CCN(C3CCOC3=O)CC2)c1 (racemic)	inactive	Non-toxic	Non-toxic	Non-toxic		Non-toxic		inactive	Active	inactive		inactive		75	6	3	3.2
O=C1CC(N2CCN(c3ccccc3)CC2)CO1 (racemic)	inactive	Non-toxic	Toxic	Non-toxic		Toxic		inactive	inactive	inactive		inactive					
O=C1OCCC1N1C(=O)c2ccccc2C1=O (racemic)	inactive	Non-toxic	Toxic	Non-toxic		Toxic		inactive	inactive	inactive		inactive				4.5	33.9
COc1ccc(CNC2CCOC2=O)cc1.Cl (racemic)	inactive	Non-toxic	Non-toxic	Non-toxic		Non-toxic		inactive	inactive	inactive		inactive					
COc1cc2c(cc1OC)CN(C1CCOC1=O)CC2 (racemic)	inactive	Non-toxic	Non-toxic	Non-toxic		Non-toxic		inactive	inactive	inactive		inactive				6.1	39.8
CC(=O)Oc1ccccc1C(=O)O [ASPIRIN]																39.2	
CC1CC(NCc2ccccc2)C(=O)O1.Cl (mixture of isomers)	inactive	Non-toxic	Non-toxic	Non-toxic		Non-toxic		inactive	inactive	inactive		inactive					
Cc1cccc(C)c1NC(=O)C1CCCCN1C (stereo unspecified) [MEPIVACAINE]														117	95		
COc1ccc(N2CCN(C3CCOC3=O)CC2)cc1 (racemic)	inactive	Non-toxic	Non-toxic	Non-toxic		Non-toxic		inactive	inactive	inactive		inactive		49	-3	9.6	32.5
CN1CC[C@]23c4c5ccc(O)c4O[C@H]2[C@@H](O)C=C[C@H]3[C@H]1C5 [MORPHINE]																2.4	3.4
